Measured values published in ChEMBL document CHEMBL4513216, “Probing the Open Global Health Chemical Diversity Library for Multistage-Active Starting Points for Next-Generation Antimalarials” (ACS Infect Dis, 2020).

Test: Toxicity liver stage against HepG2, at 10uM
Type: cell-based
Design: test concentration 10 uM, cell line HepG2-A16-CD81EGFP
Details: human, HepG2-A16-CD81EGFP cells; read-out: INHIBITION
In short: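 Uninfected HepG2-A16-CD81EGFP cells, 3 × 10^3 per well, 1536-well, plated on prespotted compound at 10 μM final, parasite-free screening media added to match infected plates; puromycin 10 μM positive, DMSO 0.5% negative; run in parallel with 48 h PbLuc assay at 37 °C, 5% CO2; viability by CellTiter-Glo luminescence, normalized to controls.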

| SMILES | cytotoxicity at 10 µM [%] |
| --- | --- |
| O=C(NC[C@H]1OC[C@@H](NCc2ccccn2)[C@@H]1O)c1ccc(F)cc1 | -2.65 |
| COC(=O)N1CCN2C[C@H](CO)[C@@H](c3ccccc3)[C@H]2C1 | 6.12 |
| O=C(NCC(Cc1cccc(F)c1)n1cccc1)C1CC1 (configuration not stated) | 1.22 |
| CSCC(C)(O)CNC(=O)Nc1cc(C)cc(C)c1 (configuration not stated) | -3.24 |
| CCOc1ccc(NC(=O)Nc2cnc(N3CCOCC3)nc2)cc1 | -11.4 |
| O=C1COc2ccc(Cl)cc2CN1CC1CC1 | -9.2 |
| CCN1CC2(CCCCN2C(=O)c2ccsc2)CC1=O (configuration not stated) | 5.97 |
| c1ccc(COC[C@@]23CCC[C@@H]2CN(Cc2ccccn2)C3)nc1 | 1.39 |
| CCNC(=O)c1cc(OC)c2cc(F)cc(C)c2n1 | -3.42 |
| NC(=O)c1ccc2c(c1)nc1n2CCN(Cc2ccco2)C1 | -11.3 |
| O=S(=O)(C1CC1)N1CCC2(COCc3cnc(N4CCOCC4)nc32)C1 (configuration not stated) | -5.44 |
| Cc1nn(CCC(=O)NC2CCS(=O)(=O)C2)c(C)c1Br (configuration not stated) | 0.549 |
| O=C(NCCCN1CCOCC1)c1ccn(COc2ccccc2)n1 | 5.5 |
| CCOc1ccc(N2CCCN=C2NC(=O)c2ccc(OC)cc2)cc1 | 6.03 |
| CCn1cc(CNc2ccc(F)c(F)c2)cn1 | -0.0638 |
| CCS(=O)(=O)N1CCCC(n2nnn(-c3ccccc3)c2=O)C1 (configuration not stated) | 2.65 |
| Cc1nonc1CN(C)Cc1cnn(-c2ccc(Cl)cc2)c1 | -16.3 |
| Cc1cccc(CC2CCCN(C(=O)Cc3csc(C)n3)C2)n1 (configuration not stated) | -26.5 |
| Cc1cc(C)nc(C2CCN(C(=O)c3cnco3)C2)n1 (configuration not stated) | -4.22 |
| CCc1cc(C(F)(F)F)c2c(C3CCCN(C(=O)COC)C3)noc2n1 (configuration not stated) | -17.6 |
| Cc1noc(CCNC(=O)c2ccc(Br)c(S(=O)(=O)N(C)C)c2)n1 | 6.45 |
| COc1cccc(F)c1C(C)NC(=O)NCc1cnc(C)s1 (configuration not stated) | -4.94 |
| Cc1noc(C(C)C)c1C(=O)NCC1CCN(c2ccccc2)C1 (configuration not stated) | -11.8 |

| SMILES | cytotoxicity at 10 µM [%] |
| --- | --- |
| CCC(O)(CNCc1ccncc1)c1ccc(Br)cc1 (configuration not stated) | -8.64 |
| c1cc(CNCc2cccc3c2OCCO3)cc(Cn2cncn2)c1 | -1.54 |
| CC(C)c1nnc(CN2CCCc3ccc(S(N)(=O)=O)cc32)o1 | -1.08 |
| CN(CC(=O)NCC1CCCCC1)S(=O)(=O)c1cccnc1 | 3.82 |
| CC(C)(C)C(=O)NCCCc1nc2ccccc2[nH]1 | 5.68 |
| CCOCCC(=O)NC(Cc1ccc(C)cc1)c1ccccn1 (configuration not stated) | -1.55 |
| CCc1nc(CCNc2ncccc2C#N)sc1C | 15.4 |
| CC(CNC(=O)c1cccc(C#N)c1)N1CCc2ccccc21 (configuration not stated) | -16.3 |
| CCC(C)(CC(=O)OC)NC(=O)c1cccc(F)c1F (configuration not stated) | -4.13 |
| COc1cc(NC(=O)N(C)Cc2ccc(Br)o2)ncn1 | -4.12 |
| CC(C)n1c(C2CCCN(CC(N)=O)C2)nc2ccccc21 (configuration not stated) | -7.68 |
| CC(CO)NC(=O)Nc1ccc(COC2CCCC2)cc1 (configuration not stated) | -7.41 |
| CC1CCN(CCNC(=O)C2CCN(C(=O)C3CC3)CC2)CC1 | 6.86 |
| CN(C)C(=O)Cn1cc(C(=O)NCCc2cccc(Cl)c2Cl)nn1 | -1.42 |
| CCc1nnc2n1CCN(C(=O)c1ccc3c(c1)nnn3C)C2 | -4.68 |
| CCOc1ccccc1NC(=O)N(CCO)Cc1ccsc1 | 0.633 |
| Cc1noc(Cl)c1CC(=O)N1CCCC1Cn1cccn1 (configuration not stated) | -9.76 |
| N#Cc1cccc(NC(=O)N2CCCC(N3CCCC3=O)C2)c1 (configuration not stated) | 7.92 |
| CC(C)NC(=O)NCCCOC1CCOCC1 | -17 |
| CC(=O)N(c1ccc(F)cc1)c1nc(CN2CCCC2C(C)C)cs1 (configuration not stated) | -12.2 |
| O=C1CCCN1c1cccc(CNCc2nc(-c3ccco3)no2)c1 | 0.379 |
| CC(O)CN1CCC(CN(C)Cc2cccc(C#N)c2)CC1 (configuration not stated) | -1.3 |
| CNS(=O)(=O)c1csc(C(=O)N(C)Cc2ccccc2C)c1 | 6.78 |

| SMILES | cytotoxicity at 10 µM [%] |
| --- | --- |
| CN(CCS(=O)(=O)c1cc(Cl)ccc1Cl)CC(=O)Nc1ccc(F)cc1 | 8.9 |
| CC(CC1CC1)NCCCN1CCCN(C)CC1 (configuration not stated) | 31.7 |
| Cc1ccc(S(C)(=O)=O)cc1C(=O)NS(C)(=O)=O | -11.4 |
| Cc1noc(CCCC(=O)Nc2ncccc2Br)n1 | -15.7 |
| CCc1nc(NS(=O)(=O)c2cc(C)ccc2F)no1 | -4.71 |
| CC(=O)c1cccc(OCCCC(=O)N(C)CCc2ccncc2)c1 | -11.7 |
| Cc1nc(C)n(CC2CCCCN2CCS(C)(=O)=O)n1 (configuration not stated) | -10.9 |
| CC(C)CNC(=O)NC(=O)CNc1ccccc1SCC(C)C#N (configuration not stated) | -8.05 |
| NS(=O)(=O)CCNC(=O)C1(c2ccc(Br)cc2)CC1 | -4.69 |
| NC(=O)c1cc(NC(=O)N2CCCCCC2)ccc1F | 0.692 |
| O=C(C1CCOC1)N1C[C@@H]2CCN(C(=O)c3cscn3)[C@@H]2C1 (some centres not stated) | -2.85 |
| Cc1nc(CN2C[C@@H]3CN(C(=O)CC(F)(F)F)C[C@@H]3C2=O)cs1 | -73.5 |
| Cc1ccc([C@@H]2CN(C(=O)c3cc(C)no3)C[C@H]2NC(=O)C2CC2)cc1 | -1.82 |
| CN(Cc1ccc(-n2ccnc2)cc1)Cc1ncc[nH]1 | 3.69 |
| CCS(=O)(=O)c1ncc(CN(C)C)n1Cc1ccccc1 | 1.73 |
| CCn1ccnc1CN1CCCn2nc(CNC(=O)C3CCC3)cc2C1 | -7.79 |
| COCc1cn(CC2CCN(Cc3nc(C)c[nH]3)CC2)nn1 | 0.622 |
| CO[C@H]1COC[C@@H]1NC(=O)C1(Oc2ccc(Cl)cc2)CCNCC1 | -1.91 |
| CC(C)N1CCCC2(CCN(c3nccc(C(F)(F)F)n3)C2)C1=O (configuration not stated) | 11.4 |
| Cc1ccc(C(=O)N2CCC3(CCC(=O)N(CC(C)O)C3)CC2)c(O)c1 (configuration not stated) | 11 |
| Cc1[nH]c2c(F)cccc2c1CC(=O)NCc1csc(N(C)C)n1 | -1.43 |
| COc1cccc(CNC2CCSC2)c1OC (configuration not stated) | 2.25 |
| Cn1ccnc1SCCNc1cc(N2CCOCC2)ncn1 | 4.91 |

| SMILES | cytotoxicity at 10 µM [%] |
| --- | --- |
| CCn1nc(C)c(CCNC(=O)C2CCCN(C(N)=O)C2)c1C (configuration not stated) | -11.2 |
| CCC(CO)N(Cc1ccc(F)cc1)Cc1c(C)nn(C)c1Cl (configuration not stated) | 8.64 |
| CC(NC1CCCC1)c1ccccc1-n1cccn1 (configuration not stated) | 7.5 |
| CCOc1ccccc1OCCN(C)Cc1ncnn1CC | 10.2 |
| COc1cccc(N2CCN(C(=O)C(OC)c3ccccc3)CC2=O)c1 (configuration not stated) | -0.693 |
| CC(C)Cc1cc(C(=O)NCC(O)CN2CCCCCC2)on1 (configuration not stated) | -1.53 |
| Cc1nc(C)c(C)c(NCCSCc2[nH]cnc2C)n1 | 2.3 |
| CN1CCN(C[C@@H]2CN(C(=O)NCC3CCCCC3)C[C@@H]2CO)CC1 | -9.18 |
| CCCSCC(=O)N1C[C@@H](NC(C)=O)[C@H](c2ccc(OC)cc2)C1 | 7.41 |
| CC(C)N(Cc1nccn1C)C(=O)c1cnc(O)cn1 | -1.82 |
| Cc1ccc(C(=O)O)cc1-c1cccc(C(C)N(C)C)c1 (configuration not stated) | -3.17 |
| CCC(=O)N1CCCC1c1nccnc1Nc1nc(C)cc(C)n1 (configuration not stated) | 3.99 |
| CNS(=O)(=O)c1ccc(C)c(C(=O)NCCNc2ncccn2)c1 | -1.87 |
| COc1c(CNCCC(=O)NC2CCCCC2)c(C(C)C)nn1C | -10.4 |
| COc1cc(NC(=O)CCn2nc(-c3cccs3)oc2=O)cc(OC)c1 | 2.9 |
| O=C(Cc1c(F)cccc1Cl)N1CCC(Nc2cccnn2)CC1 | -4.92 |
| CN(C)c1cc(C(=O)N2CCCCC2CNS(C)(=O)=O)ccn1 (configuration not stated) | -16 |
| Cc1nc(C)n(CC2CCCN(CCC(=O)NC3CCCC3)C2)n1 (configuration not stated) | -6.73 |
| O=C(CN(Cc1ccco1)C1CC1)N1CCCCCC1 | -3.26 |
| COc1cc2ccccc2cc1C(=O)N1CCCC(c2nncn2C)C1 (configuration not stated) | -6.9 |
| Cn1cnnc1C1CCCN(C(=O)c2cc3ccccc3[nH]2)C1 (configuration not stated) | -7.88 |
| CCc1ccc(S(=O)(=O)Nc2c(C)cccc2C(=O)O)s1 | -15.9 |
| Cn1ccc(CN2CCCC2c2ccc3c(c2)OCCCO3)cc1=O (configuration not stated) | -4.2 |

| SMILES | cytotoxicity at 10 µM [%] |
| --- | --- |
| Cc1csc(N2CCCN(C(=O)C3(C#N)CCCCC3)CC2)n1 | -2.45 |
| CCc1nc(C2CCCN2C(=O)c2ccc3c(c2)nc(C)n3C)no1 (configuration not stated) | 3.54 |
| COc1ccc(CN2CCCC2Cn2nc(C)nc2C)cc1F (configuration not stated) | 2.89 |
| CC(CNCc1ccc2c(c1)n(C)c(=O)n2C)Oc1ccccn1 (configuration not stated) | 6.27 |
| COCCN1CCn2c(CN(C)C(C)C)cnc2C1 | -2.92 |
| CCN1CCn2c(C)cnc2C12CCN(C(=O)c1cscn1)CC2 | 6.59 |
| CO[C@@H]1CC[C@H]2[C@H]1OCCN2Cc1ccc(F)c(F)c1 | 4.33 |
| c1cncc(CO[C@H]2CC[C@H]3[C@@H]2OCCN3C2CCOCC2)c1 | -14.4 |
| O=C1CCCN1Cc1nnc2n1CCN(Cc1ccco1)CC2 | 3.39 |
| COc1ccc(CN2CCC3(CC2)CCN(CC(=O)N(C)C)C3=O)cc1 | -0.449 |
| COc1cccc(-c2c[nH]c(C3CCCN3)n2)c1 (configuration not stated) | -4.91 |
| CN1CCN(Cc2cccnc2)C2(CCN(c3ncc(F)cn3)C2)C1=O (configuration not stated) | -6.49 |
| COC[C@H]1CCC[C@]12CN(CCc1ccccc1)CCO2 | 4.34 |
| Cc1cccc(CN2C[C@@H]3OCCN(S(=O)(=O)N(C)C)[C@@H]3C2)c1 | -12.4 |
| CCOCC1CN(c2ccncn2)Cc2cnn(CC3CC3)c21 (configuration not stated) | 6.38 |
| CC(=O)N1C[C@@H]2CN(Cc3cccnc3)CCO[C@@H]2C1 | -0.271 |
| Cc1ccc(N2CCCC3(COCCN(c4nccs4)C3)C2)nn1 (configuration not stated) | -1.05 |
| O=C1NC2(CCN(C(=O)c3ccccc3)CC2)CC1c1cccnc1 (configuration not stated) | -10.9 |
| CS(=O)(=O)N1C[C@H]2CC[C@@H](C1)N(C(=O)Cn1ccc3ccccc31)C2 | -1.38 |
| COCC(=O)NCC1CCC(c2nnc(-c3cccnc3)o2)CC1 (configuration not stated) | -2.74 |
